Assay results published in ChEMBL document CHEMBL5696442, “Discovery of type II inhibitors of TGFβ-activated kinase 1 (TAK1) and mitogen-activated protein kinase kinase kinase kinase 2 (MAP4K2)” (J Med Chem, 2015).

Key:
[1] = target: Serine/threonine-protein kinase N2 (Homo sapiens) (UniProt Q16513); test: Inhibition of PKN2 Lys2 labeling site in human Huh-7 cell lysate at 1 uM by KiNativ Profiling analysis relative to control; format: subcellular
[2] = target: Mitogen-activated protein kinase kinase kinase 4 (Homo sapiens) (UniProt Q9Y6R4); test: Inhibition of MAP3K4 Lys2 labeling site in human Huh-7 cells at 1 uM by KiNativ Profiling analysis relative to control; format: cell-based
Sequence of Mitogen-activated protein kinase kinase kinase 4 (Homo sapiens) (Q9Y6R4 whole entry): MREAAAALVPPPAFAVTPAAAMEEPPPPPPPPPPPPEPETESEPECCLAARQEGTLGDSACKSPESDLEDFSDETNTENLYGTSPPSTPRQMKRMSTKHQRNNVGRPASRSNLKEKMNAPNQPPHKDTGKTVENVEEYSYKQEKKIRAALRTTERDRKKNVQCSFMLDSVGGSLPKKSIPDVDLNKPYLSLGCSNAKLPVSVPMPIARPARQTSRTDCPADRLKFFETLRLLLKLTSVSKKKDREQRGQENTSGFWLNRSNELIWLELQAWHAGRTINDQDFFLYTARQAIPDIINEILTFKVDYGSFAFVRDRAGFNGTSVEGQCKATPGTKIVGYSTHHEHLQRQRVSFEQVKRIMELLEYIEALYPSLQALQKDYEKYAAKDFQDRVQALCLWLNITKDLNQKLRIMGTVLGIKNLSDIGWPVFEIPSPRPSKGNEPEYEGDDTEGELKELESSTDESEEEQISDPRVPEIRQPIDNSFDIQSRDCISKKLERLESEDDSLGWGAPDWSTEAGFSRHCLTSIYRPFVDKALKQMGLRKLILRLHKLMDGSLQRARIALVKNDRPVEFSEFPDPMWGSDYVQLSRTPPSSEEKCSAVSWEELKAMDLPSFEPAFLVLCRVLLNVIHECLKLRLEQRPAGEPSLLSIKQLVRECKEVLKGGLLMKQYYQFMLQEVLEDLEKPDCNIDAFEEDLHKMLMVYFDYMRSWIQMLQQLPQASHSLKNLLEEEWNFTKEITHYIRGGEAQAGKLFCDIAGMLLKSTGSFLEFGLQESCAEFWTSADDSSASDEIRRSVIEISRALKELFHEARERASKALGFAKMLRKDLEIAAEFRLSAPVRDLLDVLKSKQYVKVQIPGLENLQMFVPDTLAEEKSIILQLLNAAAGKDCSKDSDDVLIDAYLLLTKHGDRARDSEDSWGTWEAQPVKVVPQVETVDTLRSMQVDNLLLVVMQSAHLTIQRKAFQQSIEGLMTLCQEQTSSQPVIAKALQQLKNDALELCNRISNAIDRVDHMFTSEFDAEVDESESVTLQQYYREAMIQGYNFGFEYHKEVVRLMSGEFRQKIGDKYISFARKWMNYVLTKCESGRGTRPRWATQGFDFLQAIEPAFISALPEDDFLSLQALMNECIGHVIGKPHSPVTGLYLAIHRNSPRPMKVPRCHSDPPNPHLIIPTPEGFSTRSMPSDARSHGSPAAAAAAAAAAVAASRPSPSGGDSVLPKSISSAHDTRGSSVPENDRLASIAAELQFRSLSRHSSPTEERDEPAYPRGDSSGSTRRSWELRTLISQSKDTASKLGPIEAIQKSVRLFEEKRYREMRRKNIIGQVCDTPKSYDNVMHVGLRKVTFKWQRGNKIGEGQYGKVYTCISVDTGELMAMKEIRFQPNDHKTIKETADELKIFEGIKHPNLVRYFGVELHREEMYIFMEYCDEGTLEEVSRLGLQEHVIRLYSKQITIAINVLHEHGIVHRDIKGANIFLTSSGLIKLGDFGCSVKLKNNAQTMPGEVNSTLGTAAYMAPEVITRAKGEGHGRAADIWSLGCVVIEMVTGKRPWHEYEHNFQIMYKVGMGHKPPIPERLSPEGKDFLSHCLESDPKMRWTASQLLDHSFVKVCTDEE

[3] = target: Serine/threonine-protein kinase 38 (Homo sapiens) (UniProt Q15208); test: Inhibition of NDR1 Lys1 labeling site in human Huh-7 cells at 1 uM by KiNativ Profiling analysis relative to control; format: cell-based
Sequence of Serine/threonine-protein kinase 38 (Homo sapiens) (Q15208 2-465 limits assumed): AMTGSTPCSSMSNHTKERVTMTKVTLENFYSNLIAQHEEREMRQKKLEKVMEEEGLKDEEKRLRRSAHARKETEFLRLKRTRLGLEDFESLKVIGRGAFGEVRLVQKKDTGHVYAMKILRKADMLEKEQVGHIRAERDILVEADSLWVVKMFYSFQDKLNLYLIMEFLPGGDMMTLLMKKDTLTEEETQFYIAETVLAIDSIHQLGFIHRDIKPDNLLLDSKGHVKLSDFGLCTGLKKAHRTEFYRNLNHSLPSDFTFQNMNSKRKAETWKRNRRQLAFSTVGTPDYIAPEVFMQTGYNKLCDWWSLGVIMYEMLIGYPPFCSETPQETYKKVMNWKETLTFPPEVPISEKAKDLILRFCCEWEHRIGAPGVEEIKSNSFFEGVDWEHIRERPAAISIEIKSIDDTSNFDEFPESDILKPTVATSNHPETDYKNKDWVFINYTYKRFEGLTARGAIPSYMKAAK

[4] = target: T1, Mitogen-activated protein kinase 13 (Homo sapiens) (UniProt O15264); test: Inhibition of p38delta Lys2 labeling site in human Huh-7 cells at 1 uM by KiNativ Profiling analysis relative to control; format: cell-based
T1 sequence (whole entry): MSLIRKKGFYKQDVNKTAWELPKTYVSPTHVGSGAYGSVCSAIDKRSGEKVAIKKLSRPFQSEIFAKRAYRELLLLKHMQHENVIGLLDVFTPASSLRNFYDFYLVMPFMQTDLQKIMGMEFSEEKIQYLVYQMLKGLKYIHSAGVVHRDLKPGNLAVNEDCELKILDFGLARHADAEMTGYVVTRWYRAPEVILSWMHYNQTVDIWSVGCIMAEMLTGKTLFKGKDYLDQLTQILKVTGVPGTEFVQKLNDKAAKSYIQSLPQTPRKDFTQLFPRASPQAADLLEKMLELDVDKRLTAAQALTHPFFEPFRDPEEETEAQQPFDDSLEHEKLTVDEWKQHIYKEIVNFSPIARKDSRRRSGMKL

[5] = target: Dual specificity mitogen-activated protein kinase kinase 2 (Homo sapiens) (UniProt P36507); test: Inhibition of MAP2K2 Lys1 labeling site in human A-375 cells at 5 uM by KiNativ Profiling analysis relative to control; format: cell-based
[6] = target: Ribosomal protein S6 kinase alpha-3 (Homo sapiens) (UniProt P51812); test: Inhibition of RSK2 Domain 2 K2 labeling site harbouring DLKPSNILYVDESGNPESIR in human Huh-7 cells at 1 uM by KiNativ Profiling analysis relative to control; format: cell-based
Sequence of Ribosomal protein S6 kinase alpha-3 (Homo sapiens) (P51812 whole entry, the tested form may be a part): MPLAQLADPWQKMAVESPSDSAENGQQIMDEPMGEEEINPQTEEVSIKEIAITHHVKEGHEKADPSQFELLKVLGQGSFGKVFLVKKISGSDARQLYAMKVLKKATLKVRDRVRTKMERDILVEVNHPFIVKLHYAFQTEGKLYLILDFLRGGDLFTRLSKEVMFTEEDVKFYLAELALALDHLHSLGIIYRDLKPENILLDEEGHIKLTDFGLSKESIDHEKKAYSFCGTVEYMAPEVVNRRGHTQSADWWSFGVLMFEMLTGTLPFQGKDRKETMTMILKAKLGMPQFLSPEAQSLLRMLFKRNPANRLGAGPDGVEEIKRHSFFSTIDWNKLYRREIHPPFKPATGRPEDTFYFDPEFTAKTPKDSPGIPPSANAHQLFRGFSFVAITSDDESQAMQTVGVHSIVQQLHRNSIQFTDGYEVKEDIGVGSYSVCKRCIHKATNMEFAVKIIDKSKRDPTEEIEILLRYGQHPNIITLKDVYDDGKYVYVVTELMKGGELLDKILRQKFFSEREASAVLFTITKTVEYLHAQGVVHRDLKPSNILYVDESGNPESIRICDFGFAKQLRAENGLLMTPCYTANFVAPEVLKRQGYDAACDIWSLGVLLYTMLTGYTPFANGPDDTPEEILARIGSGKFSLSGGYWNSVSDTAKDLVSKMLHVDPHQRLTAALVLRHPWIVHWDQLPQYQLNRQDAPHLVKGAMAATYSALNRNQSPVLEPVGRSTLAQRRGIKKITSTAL

[7] = target: Non-receptor tyrosine-protein kinase TNK1 (Homo sapiens) (UniProt Q13470); test: Inhibition of TNK1 (unknown origin) at 10 uM by Ambit Kinomescan binding assay relative to control; values are per cent of control
Sequence of Non-receptor tyrosine-protein kinase TNK1 (Homo sapiens) (Q13470 whole entry): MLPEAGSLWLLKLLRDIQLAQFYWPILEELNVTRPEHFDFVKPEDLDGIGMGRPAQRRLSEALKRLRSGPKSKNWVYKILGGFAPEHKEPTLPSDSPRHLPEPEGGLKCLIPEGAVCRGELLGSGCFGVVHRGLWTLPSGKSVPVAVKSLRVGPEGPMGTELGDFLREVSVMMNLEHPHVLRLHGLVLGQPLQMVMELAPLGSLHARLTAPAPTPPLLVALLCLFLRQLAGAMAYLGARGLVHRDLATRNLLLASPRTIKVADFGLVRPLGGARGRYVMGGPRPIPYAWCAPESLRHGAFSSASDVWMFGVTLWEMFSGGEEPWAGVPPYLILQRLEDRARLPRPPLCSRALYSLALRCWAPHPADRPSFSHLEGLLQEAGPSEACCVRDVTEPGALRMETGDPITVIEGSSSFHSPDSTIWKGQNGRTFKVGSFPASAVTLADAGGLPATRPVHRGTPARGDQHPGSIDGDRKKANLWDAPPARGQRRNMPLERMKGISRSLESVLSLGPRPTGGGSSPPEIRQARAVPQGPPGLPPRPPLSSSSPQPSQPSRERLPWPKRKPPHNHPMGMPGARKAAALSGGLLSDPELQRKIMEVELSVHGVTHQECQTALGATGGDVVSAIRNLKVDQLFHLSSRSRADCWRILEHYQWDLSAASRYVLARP

[8] = target: T1, Mitogen-activated protein kinase 13 (Homo sapiens); test: Inhibition of p38delta (unknown origin) at 10 uM by Ambit Kinomescan binding assay relative to control; values are per cent of control
[9] = target: Mitogen-activated protein kinase 4 (Homo sapiens) (UniProt P31152); test: Inhibition of ERK4 (unknown origin) at 1 uM by Ambit Kinomescan binding assay relative to control
Sequence of Mitogen-activated protein kinase 4 (Homo sapiens) (P31152 whole entry, the tested form may be a part): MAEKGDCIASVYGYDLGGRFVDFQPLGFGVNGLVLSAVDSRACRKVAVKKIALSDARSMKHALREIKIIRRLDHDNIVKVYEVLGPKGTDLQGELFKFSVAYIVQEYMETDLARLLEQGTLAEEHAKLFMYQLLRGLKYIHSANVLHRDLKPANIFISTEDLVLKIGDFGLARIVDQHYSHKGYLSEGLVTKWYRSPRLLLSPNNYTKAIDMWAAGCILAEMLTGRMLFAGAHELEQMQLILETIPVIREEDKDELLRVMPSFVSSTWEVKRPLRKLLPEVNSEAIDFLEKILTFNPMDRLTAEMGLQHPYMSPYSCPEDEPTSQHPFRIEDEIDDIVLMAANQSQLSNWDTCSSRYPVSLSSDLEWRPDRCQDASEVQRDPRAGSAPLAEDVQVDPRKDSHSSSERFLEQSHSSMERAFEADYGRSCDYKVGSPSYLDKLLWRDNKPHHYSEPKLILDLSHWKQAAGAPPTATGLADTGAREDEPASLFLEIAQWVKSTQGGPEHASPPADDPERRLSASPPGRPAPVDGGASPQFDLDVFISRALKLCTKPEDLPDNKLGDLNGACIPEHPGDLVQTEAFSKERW

[10] = target: Ribosomal protein S6 kinase alpha-6 (Homo sapiens) (UniProt Q9UK32); test: Inhibition of C-terminal RSK4 kinase domain 2 (unknown origin) at 1 uM by Ambit Kinomescan binding assay relative to control
Sequence of Ribosomal protein S6 kinase alpha-6 (Homo sapiens) (Q9UK32 whole entry, the tested form may be a part): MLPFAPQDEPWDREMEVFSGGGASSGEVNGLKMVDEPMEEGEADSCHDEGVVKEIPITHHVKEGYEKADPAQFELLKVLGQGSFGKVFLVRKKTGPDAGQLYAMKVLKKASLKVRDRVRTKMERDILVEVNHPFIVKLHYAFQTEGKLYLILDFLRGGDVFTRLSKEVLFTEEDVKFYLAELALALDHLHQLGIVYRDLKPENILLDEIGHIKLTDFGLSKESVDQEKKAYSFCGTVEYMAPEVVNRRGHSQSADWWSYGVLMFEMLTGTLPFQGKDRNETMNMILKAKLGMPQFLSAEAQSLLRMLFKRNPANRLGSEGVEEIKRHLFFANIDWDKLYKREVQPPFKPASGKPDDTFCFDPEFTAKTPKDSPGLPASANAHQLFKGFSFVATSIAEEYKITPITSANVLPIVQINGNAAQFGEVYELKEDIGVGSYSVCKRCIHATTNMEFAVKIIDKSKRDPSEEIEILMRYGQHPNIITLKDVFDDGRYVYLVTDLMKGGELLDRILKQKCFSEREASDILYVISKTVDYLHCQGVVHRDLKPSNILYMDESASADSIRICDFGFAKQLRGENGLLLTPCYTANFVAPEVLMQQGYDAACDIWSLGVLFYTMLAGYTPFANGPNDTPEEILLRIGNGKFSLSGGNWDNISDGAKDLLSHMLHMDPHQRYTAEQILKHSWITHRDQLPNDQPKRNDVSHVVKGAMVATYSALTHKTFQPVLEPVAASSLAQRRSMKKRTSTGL

[11] = target: Microtubule-associated serine/threonine-protein kinase 4 (Homo sapiens) (UniProt O15021); test: Inhibition of MAST4 Lys2 labeling site in human A-375 cells at 5 uM by KiNativ Profiling analysis relative to control; format: cell-based
Outline: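 Live A375 melanoma cells were treated with compound at 5 or 0.5 μM, then lysed. Lysates were labeled with a lysine-reactive ATP or ADP-biotin probe. Read-out was the compound's protection of kinase labeling sites from probe labeling (KiNativ).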

[12] = target: T2, Serine/threonine-protein kinase TAO1 (Homo sapiens) (UniProt Q7L7X3); test: Inhibition of TAO1 Lys2 labeling site in human A-375 cells at 5 uM by KiNativ Profiling analysis relative to control; format: cell-based
T2 sequence (whole entry): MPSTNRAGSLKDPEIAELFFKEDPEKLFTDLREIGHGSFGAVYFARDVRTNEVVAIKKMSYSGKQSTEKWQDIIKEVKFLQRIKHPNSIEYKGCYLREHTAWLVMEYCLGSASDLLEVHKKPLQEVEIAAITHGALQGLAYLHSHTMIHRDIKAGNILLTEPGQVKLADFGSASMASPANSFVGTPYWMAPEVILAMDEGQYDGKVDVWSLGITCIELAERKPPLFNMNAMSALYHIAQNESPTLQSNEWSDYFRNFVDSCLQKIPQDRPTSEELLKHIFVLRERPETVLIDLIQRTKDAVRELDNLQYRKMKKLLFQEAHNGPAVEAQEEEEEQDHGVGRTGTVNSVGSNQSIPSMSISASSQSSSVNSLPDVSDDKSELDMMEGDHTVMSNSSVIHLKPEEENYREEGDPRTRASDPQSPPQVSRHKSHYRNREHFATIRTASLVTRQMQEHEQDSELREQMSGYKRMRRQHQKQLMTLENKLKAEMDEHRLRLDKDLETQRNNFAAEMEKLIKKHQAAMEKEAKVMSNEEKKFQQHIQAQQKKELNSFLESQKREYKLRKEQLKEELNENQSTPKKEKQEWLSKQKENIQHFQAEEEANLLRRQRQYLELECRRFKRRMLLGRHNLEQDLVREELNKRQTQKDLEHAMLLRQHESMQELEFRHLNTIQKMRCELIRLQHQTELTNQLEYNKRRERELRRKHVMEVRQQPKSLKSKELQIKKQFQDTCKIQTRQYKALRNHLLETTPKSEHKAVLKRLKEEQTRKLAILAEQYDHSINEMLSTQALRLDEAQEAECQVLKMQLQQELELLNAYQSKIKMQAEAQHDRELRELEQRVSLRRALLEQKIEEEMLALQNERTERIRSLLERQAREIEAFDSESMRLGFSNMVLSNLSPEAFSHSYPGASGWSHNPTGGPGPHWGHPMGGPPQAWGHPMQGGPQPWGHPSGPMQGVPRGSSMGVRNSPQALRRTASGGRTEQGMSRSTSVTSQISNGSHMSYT

## CNc1cc(Oc2cc(C(=O)Nc3cc(N4CCN(C)CC4)cc(C(F)(F)F)c3)ccc2C)ncn1
[1]
  inhibition: -8.4%
[2]
  inhibition: 77%
[3]
  inhibition: 16.4%
[4]
  inhibition: 13%

## CCN1CCN(Cc2ccc(NC(=O)c3ccc(C)c(Oc4ccnc5[nH]ccc45)c3)cc2C(F)(F)F)CC1
[5]
  inhibition: 1.3%
[6]
  inhibition: 11.5%
[7]
  residual activity: 0.35%
[8]
  percent of control: 0.55%

## CCN1CCN(Cc2ccc(NC(=O)c3ccc(C)c(/C=C/c4cnc5[nH]ccc5c4OC)c3)cc2C(F)(F)F)CC1
[9]
  inhibition: 77%
[10]
  inhibition: 50%
[11]
  inhibition: -8.4%
[12]
  inhibition: 66.2%
